Data on 28 compounds can be found in ChEMBL document CHEMBL4177581, “The compound (3-{5-[(2,5-dimethoxyphenyl)amino]-1,3,4-thiadiazolidin-2-yl}-5,8-methoxy-2H-chromen-2-one) inhibits the prion protein conversion from PrPC to PrPSc with lower IC50 in ScN2a cells” (Bioorg Med Chem, 2017).

Test [1] has as its target Major prion protein (Mesocricetus auratus) (UniProt P04273). Nature of the test: Binding affinity to Syrian hamster PrPC assessed as inhibition of PrPC protein conversion to PrPSc by measuring PrPSc level relative to untreated control. Details: concentration or dose not given beside the values.
Test [2] addresses T1, Major prion protein (Mesocricetus auratus, UniProt P04273). Nature of the test: Binding affinity to Syrian hamster PrPC assessed as inhibition of PrPC protein conversion to PrPSc by Western blot. (In general: In western blotting, separated proteins are transferred to a membrane and probed.)
In test [3] the target is T1, Major prion protein. Nature of the test: Binding affinity to Syrian hamster PrPC.
Test [4] in a line: Antiprion activity against mouse prion protein RML infected mouse ScN2a cells assessed as reduction in proteinase K-resistant PrPSc level incubated for 5 days followed by proteinase K digestion by Western blot method relative to control. Type of test: cell-based. Particulars: 120 h. Put shortly: (§1)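 RML scrapie-infected mouse N2a (ScN2a) cells treated for 5 days at […]. Lysates were made in 0.5% NP-40/0.5% deoxycholate Tris-HCl pH 8 buffer and normalised to 1 mg/ml protein. They were digested with 20 µg/ml proteinase K for 1 h at 37 °C, stopped with PMSF, and pelleted at 100,000g. Pellets were immunoblotted with 6D11-biotin. DMSO and quinacrine controls set the normalised percent PrPSc change.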

For another test, the system named is ScN2a. Nature of the test: Antiprion activity against mouse prion protein RML infected mouse ScN2a cells assessed as reduction in proteinase K-resistant PrPSc level at 10 to 100 uM incubated for 5 days followed by proteinase K digestion by Western blot method relative to control. Type of test: cell-based. An outline of the steps: as §1
Test [5] addresses Major prion protein (Mesocricetus auratus) (UniProt P04273). Nature of the test: Binding affinity to C-terminal 6x-His-tagged Syrian hamster PrPC (90 to 232 residues) by 15N-HSQC NMR spectroscopy. An outline of the steps:
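Uniformly 15N-labelled Syrian hamster PrPC residues 90–232 was titrated with ligand at a 5:1 ligand/protein molar ratio. 15N-HSQC spectra were recorded, and binding was read as chemical shift changes and signal attenuation of residues.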

Calls of active or inactive are those of the source. No cut-off for these calls is given here.

Sequence of Major prion protein (Mesocricetus auratus) (P04273 whole entry, the tested form may be a part): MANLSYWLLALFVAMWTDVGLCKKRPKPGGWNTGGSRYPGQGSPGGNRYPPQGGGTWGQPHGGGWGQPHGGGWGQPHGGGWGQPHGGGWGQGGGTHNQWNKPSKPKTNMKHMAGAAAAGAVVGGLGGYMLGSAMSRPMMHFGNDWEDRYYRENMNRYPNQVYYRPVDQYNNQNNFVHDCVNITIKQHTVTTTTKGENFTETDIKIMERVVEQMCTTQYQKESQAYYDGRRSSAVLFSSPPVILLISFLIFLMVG
T1 sequence (P04273 whole entry): as the sequence (P04273 whole entry, the tested form may be a part) above

What is called EC50 is the concentration giving half of the maximal effect. Turning to `CC1CCCCC1NC(=O)COc1ncnc2sc3c(c12)CCC3` (stereo unspecified), in test [1], the Activity worked out at 68.8%. The concentration for a half-maximal effect (EC50) at Major prion protein [2] worked out at 7.16 µM.
With `CCC[C@@H]1Nc2ccccc2N1CC(=O)N1CCCc2ccccc21`, the Activity in test [1] was determined as 67.2%. Also, the EC50 at Major prion protein [2] was determined as 7.17 µM.
By Kd is commonly meant the free concentration of one partner at which half of the binding sites on the other are occupied at equilibrium, for simple one-to-one binding. On to `Cc1cc2cc3c(cc2nc1SCCN1CCCCC1)OCCO3`, for which, in test [1], the Activity is 47.4%. This compound came in with an equilibrium dissociation constant (Kd) at Major prion protein [3] of 50.8 µM. Besides, the half-maximal effective concentration (EC50) on Major prion protein [2] worked out at 7.32 µM.
In the case of `O=C(COC(=O)c1c2c(nc3ccccc13)CCC2)NC1CCCC1`, in test [1], the Activity was 62.9%. For the same compound, the EC50 at Major prion protein [2] was found to be 7.2 µM.
Consider `CC1Cc2ccccc2N1C(=O)COc1ncnc2sccc12` (stereo unspecified), for which the Activity in test [1] was 67.4%. Further, on Major prion protein [2], the 50% effective concentration (EC50) stood at 7.17 µM.
As usually defined, the IC50 is the concentration that inhibits the measured activity by half. With `COc1ccc(OC)c(-c2nc(NC(=O)c3cc(OC)c(OC)c(OC)c3)sc2C)c1`, the IC50 in test [4] is 75 µM. At Major prion protein [3], this compound gave a Kd of 185 µM. The inhibition entry in the test with ScN2a was “Active”.
As to `CCCCNc1nc2ccccc2n1CC(=O)N1CCc2ccccc21`, in test [1], the Activity was 37.3%. For the same compound, the EC50 at Major prion protein [2] came out at 7.42 µM.
With `O=C(CSc1ncnc2sc3c(c12)CCC3)NCC1CCCO1` (stereo unspecified), the EC50 at Major prion protein [2] was 7.02 µM.
Regarding `Cc1cccc2cc3c(N)c(C(=O)NC4CCCC4)sc3nc12`, the Activity in test [1] came out at 41.9%. Further, the EC50 on Major prion protein [2] was determined as 7.37 µM.
For `O=C(N[C@@H]1CCc2ccccc2C1)C(=O)O[C@@H]1C=CCc2ccccc21`, in that order: 53% and 7.27 µM.
For `CN1/C(=C/C(=O)Nc2cccs2)c2ccccc2CC1(C)C`, in that order: 57.4% and 7.24 µM.
As for `C[C@@H]1CCCCN1CC(=O)N[C@@H]1S[C@H]2CCCC[C@@H]2[C@H]1C#N`, the Activity in test [1] worked out at 58.8%. The EC50 on Major prion protein [2] was determined as 7.23 µM.
On to `CCC(C)C(NC(=O)c1ccccc1)C(=O)N1CCc2ccccc21` (stereo unspecified), for which, in test [5], the outcome was Active. For the same compound, the Activity in test [1] worked out at 36.8%. In addition, the Kd on Major prion protein [3] amounted to 51.2 µM. Further, the EC50 at Major prion protein [2] was 7.43 µM.
For `O=C(CN1C(=O)c2cccc3cccc1c23)N[C@@H]1C[C@H]2CC[C@@H]1C2`, the Activity in test [1] came out at 65%. On Major prion protein [2], the EC50 amounted to 7.18 µM.
For `O=C(CN1C(=O)COc2ccccc21)N1CCCc2ccccc21`, in that order: 57.5% and 7.24 µM.
For `C=CNC(=O)NC(C)=O`, in that order: 56.7% and 7.24 µM.
In the case of `COc1ccc(-c2nc(N)sc2-c2ccc(OC)cc2)cc1`, the IC50 in test [4] is above 100 µM. Moreover, binding on Major prion protein [3] was put at a Kd of 15.5 µM. The inhibition result with ScN2a was “Active”.
Turning to `COc1ccc(-c2cnc(N)nc2C)cc1OC`, the IC50 in test [4] came to 35 µM. Also, the inhibition result with ScN2a was “Active”.
Take `COc1ccc(OC)c(Nc2nnc(-c3cc4cccc(OC)c4oc3=O)s2)c1`: the IC50 in test [4] is 20 µM. For the same compound, the Kd at Major prion protein [3] worked out at 46.4 µM. Further, in the test with ScN2a, the inhibition result is “Active”.
In the case of `O=C(CN1C(=O)N[C@@]2(CCCc3ccccc32)C1=O)N1CCCCC1`, the Activity in test [1] is 67.1%. The EC50 on Major prion protein [2] is 7.17 µM.
Regarding `COc1ccc(-c2cnc(N)nc2-c2ccc(OC)cc2)cc1`, in test [4], the IC50 came to 35 µM. Besides, the inhibition entry in the test on ScN2a is “Active”.
As for `COc1ccc(-c2nc(N)sc2C)c(OC)c1`, the 50% inhibitory concentration (IC50) in test [4] came to 35 µM. In addition, in the test with ScN2a, the inhibition result is “Active”.
`O=C(NC1CCCC1)C1CCCN1C(=O)Nc1ccccc1` (stereo unspecified): the Activity in test [1] was found to be 63.2%. Also, the EC50 at Major prion protein [2] was 7.19 µM.
For the compound `O=C(CN1CCc2ccccc21)[C@H]1COc2cc3c(cc21)CCC3`, in test [1], the Activity was 63.7%.
Take `Cc1cccc2cc(C#N)c(N3CCCN(C(=O)C4CCC4)CC3)nc12`: the Activity in test [1] was 50.6%. Also, the concentration for a half-maximal effect (EC50) on Major prion protein [2] was 7.29 µM.
As to `N#Cc1c(NC(=O)c2cc3c(s2)CCCC3)sc2c1CCCC2`, in test [1], the Activity came out at 66.9%. For the same compound, the EC50 at Major prion protein [2] was determined as 7.17 µM.
For `O=C(CCc1nc2ccccc2c(=O)[nH]1)NC1CCCc2ccccc21` (stereo unspecified), in that order: 65% and 7.18 µM.
For the compound `O=C(CC1CNc2ccccc21)NC1CCc2ccccc2C1` (stereo unspecified), the Activity in test [1] is 55.3%. Moreover, at Major prion protein [3], the Kd was 48.6 µM. Further, the EC50 at Major prion protein [2] worked out at 7.25 µM.
